{"data": "Assay results collected from several papers", "target": "Cyclin-dependent kinase 8 (CDK8, Homo sapiens, UniProt P49336)", "note": "Protocols differ between the studies behind these lines."}
{"Structure (SMILES)": "CC#CC(=O)N1CCC[C@H]1c1nc(-c2ccc(C(=O)Nc3ccccn3)cc2)c2c(N)nccn12", "assay": "enzyme activity, inhibitor", "setting": "1 µM", "measurement": "inhibition", "result": "5%"}
{"Structure (SMILES)": "Cc1cc(S(=O)(=O)N[C@H]2CC[C@H](CN3CCN(c4ccc(C5CCC(=O)NC5=O)cc4F)CC3)CC2)ccc1Nc1ncc(C(F)(F)F)c(N2CCC[C@](C)(O)C2)n1 (some centres unmarked)", "assay": "binding, competition with immobilised ligand", "setting": "1 µM", "measurement": "remaining binding", "result": "76%"}
{"Structure (SMILES)": "Cc1ccc(NC(=O)c2ccnc(C(F)(F)F)c2)cc1-c1cc(OCCO)nc(N2CCOCC2)c1", "assay": "binding, competition with immobilised ligand", "setting": "1 µM", "measurement": "remaining binding", "result": "100%"}
{"Structure (SMILES)": "C1=C/COCc2cc(ccc2OCCN2CCCC2)Nc2nccc(n2)-c2cccc(c2)COC/1", "assay": "cell-free assay", "setting": "0.1 µM", "measurement": "remaining signal", "result": "75%"}
{"Structure (SMILES)": "CO[C@@H]1[C@H](N(C)C(=O)c2ccccc2)C[C@H]2O[C@]1(C)n1c3ccccc3c3c4c(c5c6ccccc6n2c5c31)C(=O)NC4", "assay": "enzyme activity, inhibitor", "setting": "1 µM", "measurement": "inhibition", "result": "5%"}
{"Structure (SMILES)": "C[C@H]1CC[C@H](n2c3cnccc3c3cnc(Nc4ccc5c(n4)CCN(C(=O)CO)C5)nc32)CC1", "assay": "binding, competition with immobilised ligand", "setting": "1 µM", "measurement": "remaining binding", "result": "100%"}
{"Structure (SMILES)": "C[C@]1(O)CCCN(c2nc(Nc3ccc(S(=O)(=O)N[C@H]4CC[C@H](CN5CCN(c6ccc(C7CCC(=O)NC7=O)cc6F)CC5)CC4)cc3Cl)ncc2C(F)(F)F)C1 (some centres unmarked)", "assay": "binding, competition with immobilised ligand", "setting": "1 µM", "measurement": "remaining binding", "result": "80%"}
{"Structure (SMILES)": "CCCCC(=O)Nc1ccc(-c2ccc3ncn(CCC)c(=O)c3c2)cn1", "assay": "binding, competition with immobilised ligand", "setting": "0.5 µM", "measurement": "remaining binding", "result": "83%"}
